Screening data: PubChem BioAssay, several laboratories
NPY1 pot ag – NPY-Y1 receptor potentiators or agonists, primary screen, cell-based | Neuropeptide Y receptor type 1 (Homo sapiens), P25929 | NPY-Y1 expressing cells, potentiator/agonist activation | activation, % at 3.6 µM | hit rate 0.37% among 220,000 | AID 1304, 2008; in the data active = activation above about 33%, passing the limit was not always enough;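 note: cells stimulated with NPY at EC10 then isoproterenol at EC100; 0% = low agonist plus stimulus and 100% = saturating agonist plus stimulus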
EP2 antag – human EP2 receptor antagonists, primary screen, TR-FRET cAMP, C6 glioma cells; Prostaglandin E2 receptor EP2 subtype (Homo sapiens), P43116; C6 glioma cells expressing human EP2; cells stimulated with saturating PGE2; inhibition, % at 25 µM; hit rate 0.52% among 260,000; AID 1422, 2008;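 active = percent inhibition above 40 after rounding to a whole number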;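 note: rat C6 glioma host cells with rolipram phosphodiesterase inhibitor present; the protocol text gives 20 µM as final concentration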
Target sequence (P43116 whole entry, looked up): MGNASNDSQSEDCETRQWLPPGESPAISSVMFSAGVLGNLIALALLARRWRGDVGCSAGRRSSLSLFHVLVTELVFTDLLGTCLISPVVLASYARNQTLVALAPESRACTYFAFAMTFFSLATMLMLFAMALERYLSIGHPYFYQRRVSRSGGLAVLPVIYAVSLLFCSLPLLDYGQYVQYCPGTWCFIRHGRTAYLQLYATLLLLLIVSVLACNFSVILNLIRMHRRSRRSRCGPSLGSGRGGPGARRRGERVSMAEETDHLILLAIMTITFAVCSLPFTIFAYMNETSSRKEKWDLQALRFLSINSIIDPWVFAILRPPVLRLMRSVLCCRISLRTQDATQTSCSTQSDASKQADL
NPY Y1 blocker – NPY-Y1 receptor antagonists, primary screen, cell-based | HEK293-CNG Y1 cells, membrane potential fluorescence; NPY at EC95, then isoproterenol | hit rate 1% among 200,000 | Neuropeptide Y receptor type 1 (Homo sapiens), P25929 | AID 1040, 2008 | inhibition, % at 3.6 µM;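 active = inhibition above the campaign mean inhibition of all tested compounds plus 3 SD, cut at about 20% in these data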;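 note: 0% = DMSO wells given NPY plus isoproterenol and 100% = isoproterenol alone without NPY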
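Material: HEK293 Y1/CNG channel cell line; also added: NPY (25 nM), isoproterenol (1 µM), Ro 20-1724 (25 µM); doses: one concentration, 3.6 µM, in 0.4% DMSO; schedule: compound incubation 1 h at room temperature, readout 45 min post-stimulation; technique: membrane potential fluorescence; measure: fluorescence ratio normalized to % inhibition between controls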
NPY Y2 blocker – NPY-Y2 receptor antagonists, primary screen, cell-based; Neuropeptide Y receptor type 2 (Homo sapiens), P49146; NPY-Y2 expressing cells, antagonist mode; inhibition, % at 2.7 µM; hit rate 0.99% among 140,000; AID 793, 2007; in the data active = inhibition above about 17%;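 note: 0% = vehicle with agonist challenge and 100% = reference antagonist with challenge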
NPY2 pot ag – NPY-Y2 potentiators or agonists, primary screen, cell-based. AID 1359, 2008. hit rate 0.45% among 220,000. activation, % at 3.6 µM. cells expressing NPY-Y2, potentiator/agonist read-out; in the data active = activation above about 27%;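 note: cells stimulated with NPY near EC25 plus isoproterenol at EC100; 0% = vehicle plus submaximal agonist and 100% = vehicle plus saturating agonist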
EP2 mod – EP2 receptor modulators, cAMP readout, primary screen, cell-based, HTRF cAMP, PGE2 stimulation; EP2-expressing cells, cAMP HTRF FRET, PGE2 co-stimulation; hit rate 0.83% among 260,000; AID 940, 2007; Prostaglandin E2 receptor EP2 subtype (Homo sapiens), P43116; induction, % at 25 µM;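 active = compounds whose cAMP rise, as percent of the full-agonist control response, exceeds 60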;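 note: rat C6 glioma line stably carrying human EP2 under a CMV promoter; the protocol text gives 20 µM as final concentration; 100% = response of wells given 1 µM PGE2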
EP2 cAMP induct – cAMP induction in EP2, EP4, beta2-AR and parental cells, confirmation, counter-screen for EP2 modulator project, cell-based, five parallel assays, C6 glioma, HEK293; shares compounds with EP2 mod; cAMP HTRF induction; plus low (about EC15) PGE2 agonist; calls only at 20 µM (by protocol); hit rate 47% among 1,300; AID 1080, 2008;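 active = cAMP induction above 50% in the main assay while under 30% in all four parallel counter assays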;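 note: rat C6 glioma cells stably expressing human EP2 receptor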
Numbers without * were called inactive; i = inactive; . = not tested or not shown; + = active, no number; ! = not active in a repeat. Shown are actives, neighbours in structure and some others; about 2.8% of the full set was active somewhere.

SMILES | NPY1 pot ag | EP2 antag | NPY Y1 blocker | NPY Y2 blocker | NPY2 pot ag | EP2 mod | EP2 cAMP induct
Cc1cccc(CSc2ncnc3ccccc23)c1 | 4 | 7 | 3 | . | -2 | 71* | i
CCOC(=O)c1c(N)nn(C(=O)CC)c1-c1ccccc1 | -13 | 6 | 3 | 3 | 14 | 20 | .
CC(C)(C)c1ccc(C(O)CN2CCC3(CC2)CC(O)c2cc(F)ccc2O3)cc1 (centres undefined) | . | 6 | . | . | . | -47 | .
COc1ccccc1C1(O)CCCN(CC(O)c2ccc(F)cc2)C1 (centres undefined) | . | 5 | . | . | . | -50 | .
Cc1cccc(NC(=O)COc2ccc(S(=O)(=O)N3CCCC3)cc2)c1 | . | 10 | . | . | . | -3 | .
O=C1C(=O)c2ccc(-c3ccccc3)cc2-c2ccccc21 | -1 | 29 | -1 | -1 | 3 | -59 | .
CN(C(=O)CSc1nnc2c3ccccc3n(C)c2n1)C1CCCCC1 | . | 4 | . | . | . | 9 | .
CCc1cc2cc3c(cc2nc1SCC(=O)OC(C)C)OCO3 | -14 | 2 | 15 | . | -1 | 81* | +
O=C(CNCC1CCCCC1)Nc1ccccc1N1CCCCC1 | -7 | 5 | -1 | 8 | 6 | 66* | +
Cc1ccc(S(=O)(=O)N(C)C)cc1NC(=O)Nc1c(-c2ccccc2)noc1C | -2 | 6 | . | . | -5 | 9 | .
CCCn1c(CNc2n[nH]c3nc(C)cc(C)c23)nc2ccccc21 | . | 10 | . | . | . | -37 | .
Cc1cc2ccccc2nc1SCC(=O)NC1CCCCC1 | -27 | 8 | 15 | . | -16 | 70* | i
COCCn1c(N2CCN(c3ccc(OC)cc3)CC2)nc2c1c(=O)[nH]c(=O)n2C | 3 | 6 | -5 | -1 | -4 | -3 | .
Cc1ccc(-c2csc3ncnc(N4CCc5ccccc5C4)c23)cc1 | 6 | 4 | 9 | 12 | 7 | 70* | i
CCOC(=O)c1cnc(SC)nc1Sc1ccccc1Cl | -45 | 7 | 5 | 6 | -15 | 73* | i
CCn1nnnc1SCC(=O)Nc1cccc(C)n1 | -28 | 9 | 7 | 2 | 2 | 70* | i
Cc1cc(-c2sccc2C)nc(-n2cccc2)n1 | -33 | 5 | 9 | 3 | -25 | 75* | +
CC1(C)Cc2ccccc2-c2nc3n(c(=O)c21)CCS3 | 9 | 10 | -3 | . | 3 | 74* | +
COC(=O)c1ccc(-c2ccco2)n1Cc1cccc(C)c1 | -26 | 2 | 8 | 7 | 5 | 77* | +
CN(CCO)c1cc(N2CCCCC2)c2nonc2c1[N+](=O)[O-] | 5 | 7 | 5 | . | -5 | -22 | .
O=C1C2CC=C(Cl)CC2C(=O)N1CC1OCCc2ccccc21 (centres undefined) | -70 | 13 | 16 | 11 | -31 | 34 | .
Clc1ccc(Cl)c(-c2ccc(/C=N/c3ncn[nH]3)o2)c1 | 7 | 30 | -1 | 4 | 6 | 71* | i
Cc1nccc2[nH]c(=O)c(C(=O)NC3CCCCC3C)cc12 (centres undefined) | -2 | 7 | 9 | 2 | 9 | 74* | i
CCOC(=O)c1cc(CC)sc1NC(=O)c1ccc2c(c1)OCCO2 | -9 | 11 | 4 | 3 | 0 | 69* | +
Cc1cc(O)ccc1C1(c2ccc(O)cc2C)OC(=O)c2ccccc21 | -4 | 11 | 1 | 5 | 8 | 67* | i
SMILES | NPY1 pot ag | EP2 antag | NPY Y1 blocker | NPY Y2 blocker | NPY2 pot ag | EP2 mod | EP2 cAMP induct
Cc1nc2cc(C(=O)N3CCN(Cc4ccco4)C[C@@H]3C(C)C)ccc2n1C | . | . | . | . | . | 6 | .
O=C(Nc1ccccc1N1CCCCC1)c1cccc([N+](=O)[O-])c1 | -18 | 3 | 3 | . | -6 | 51 | +
CCNC(=S)N(Cc1cc2cc(OCC)ccc2[nH]c1=O)C1CCCCC1 | . | 11 | . | . | . | -1 | .
COc1ccc(S(=O)(=O)N2CCC(C(=O)Nc3ccccc3C)CC2)cc1OC | . | 13 | . | . | . | -5 | .
O=C(CN1CCC(n2cnc3cccnc32)CC1)NCc1ccccc1F | . | 7 | . | . | . | -16 | .
COCCCNC(=S)N(Cc1cc2cc(C)c(C)cc2[nH]c1=O)C1CCCCC1 | . | 12 | . | . | . | -43 | .
CCc1ccccc1NC1c2ccccc2C(=O)N1c1cc(C)ccn1 (centres undefined) | 0 | 9 | 0 | 1 | 9 | 81* | i
Cn1c2ccccc2n2c(N=O)c(-c3ccc(Cl)cc3)nc12 | . | 13 | . | . | . | -43 | .
C=C1CCC2C(CC2(C)C)C(=C)CC/C1=N/O (centres undefined) | . | 15 | . | . | . | 55 | i
CC1=CCc2c(cc3oc(C)cc(=O)c3c2O)OC1 | . | 4 | . | . | . | 52 | i
C=C(C)Cn1c(C)cc(C)c(S(=O)(=O)c2ccc(C)cc2)c1=O | -13 | 6 | 4 | . | -6 | 87* | +
Cc1ccc(S(=O)(=O)/N=C(/NC(=S)Nc2ccccc2)c2ccccc2)cc1 | 10 | 12 | 1 | 1 | -12 | 24 | .
COc1ccc(S(=O)(=O)N(Cc2cc3c(C)ccc(C)c3[nH]c2=O)C2CCCC2)cc1 | . | 19 | . | . | . | 45 | .
Cc1cccc(N(C(=O)c2nsc(Cl)c2Cl)C(C(=O)NC2CCCC2)c2ccc(O)cc2)c1 (centres undefined) | -16 | 14 | -1 | 3 | 7 | 43 | .
CSc1nnc2c3ccccc3c3ccccc3c2n1 | 0 | . | 5 | -1 | -9 | 76* | +
CCSc1nc2sc3c(c2c(=O)n1CC)CC(C)(C)OC3 | -22 | 6 | 1 | 2 | -8 | 52 | i
COCCOC(=O)C1=C(C)NC2=C(C(=O)CC(c3ccc(OC)c(OC)c3)C2)C1c1cccs1 (centres undefined) | . | 4 | . | . | . | 3 | .
COc1ccc(NC(=S)N(CCO)Cc2cc3cc(C)cc(C)c3[nH]c2=O)cc1 | . | 12 | . | . | . | -56 | .
CC(C)NC(=O)Cn1ccc2ccc(C#N)cc21 | . | 16 | . | . | . | -16 | .
N#Cc1sc2nc(N3CCCCC3)c3c(c2c1N)CCCC3 | -22 | 17 | -2 | 1 | -14 | 73* | +
